In brackets after ≈: the same amount, converted by molar mass.
Key:
[1] = tested on: Trypanosoma cruzi; test: WHO-TDR: Chagas disease; assay type: functional, organism-based, Homo sapiens; details: MRC5
Outline: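 A diverse library of 10,000 compounds from Life Chemicals, filtered for drug-likeness and reactive groups, was screened against intracellular amastigotes of Trypanosoma cruzi Tulahuen CL2 beta-galactosidase strain. The parasites were grown in MRC-5SV2 human lung fibroblast host cells, and a reference drug served as positive control under previously published standard procedures. Antiparasitic potency is given as IC50.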

[2] = tested on: Onchocerca ochengi; test: WHO-TDR: Onchocerciasis; assay type: functional; design: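 at 12.5 µM on microfilariae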
Outline: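 Percent inhibition and IC50 describe activity against microfilariae of Onchocerca ochengi or Onchocerca lienalis, used as animal-pathogen substitutes for the human parasite. The compounds tested made up a 10,000-member diverse library from Life Chemicals.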

[3] = tested on: Leishmania infantum; test: WHO-TDR: Leishmaniasis; assay type: functional, organism-based, Mus musculus; details: Macrophage
Outline: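 Intracellular amastigotes of Leishmania infantum MHOM/MA(BE)/67, hosted in murine peritoneal macrophages, were exposed to compounds from a 10,000-member diverse library supplied by Life Chemicals. The library had been filtered for drug-likeness and reactive groups. The reported IC50 expresses antiparasitic potency.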

[4] = tested on: Plasmodium falciparum K1; test: WHO-TDR: Malaria; assay type: functional, organism-based, Homo sapiens; details: Erythrocyte
Outline: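 Previously published standard procedures, including a reference drug as positive control, were used to screen whole Plasmodium falciparum K1 parasites inside human red blood cells. IC50 is the measure of antiplasmodial potency. The compounds were a 10,000-member diverse Life Chemicals library.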

[5] = tested on: Trypanosoma brucei brucei; test: WHO-TDR: Human African Trypanosomiasis (HAT); assay type: functional, organism-based; details: Squib-427
Outline: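 In this whole-organism screen, the target was the bloodstream form of Trypanosoma brucei, strain Squib 427. A diverse set of 10,000 compounds from Life Chemicals, previously filtered for drug-likeness and reactive groups, was assayed by standard published procedures using reference drugs as positive controls. Each value is an IC50 for antiparasitic potency.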

[6] = WHO-TDR: Cytotoxicity; assay type: toxicity, cell-based; details: human, MRC5 cells
[7] = tested on: Schistosoma mansoni; test: WHO-TDR: Schistosomiasis; assay type: functional; design: concentration or dose not given beside the values
Outline: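 Percent inhibition and IC50 describe activity against whole Schistosoma mansoni worms of the Puerto Rican strain, tested as larvae and/or adults. The compounds screened were a diverse set of 10,000 from Life Chemicals, filtered for drug-likeness and reactive groups. Testing followed previously published standard procedures, with a reference drug as positive control.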

[8] = tested on: Brugia malayi; test: WHO-TDR: Lymphatic Filariasis; assay type: functional; design: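 tested at 10 µM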
Outline: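 The screening set was a 10,000-compound diverse library from Life Chemicals, filtered for drug-likeness and for reactive groups. It was run against Brugia malayi microfilariae as whole organisms, using previously published standard procedures. Reference drugs acted as positive controls, and activity is reported both as percent inhibition and as IC50.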

| SMILES | IC50 [3] | IC50 [4] | IC50 [5] | IC50 [1] | % Inhibition [2] | IC50 [6] | % Inhibition [7] | % Inhibition [8] |
| --- | --- | --- | --- | --- | --- | --- | --- | --- |
| O=C(COc1ccccc1)NCC(c1ccco1)N1CCN(c2ccc(F)cc2)CC1 (stereo not drawn) | > 12.7 µg/mL | > 12.7 µg/mL | 4.02 µg/mL (≈ 9.49 µM) | 4.08 µg/mL (≈ 9.63 µM) | 100% | > 12.7 µg/mL | 0% |  |
| O=C(NCC(c1ccco1)N1CCN(c2ccc(F)cc2)CC1)OCc1ccccc1 (stereo not drawn) | > 12.7 µg/mL | > 12.7 µg/mL | 4.11 µg/mL (≈ 9.71 µM) | 3.86 µg/mL (≈ 9.13 µM) | 100% | > 12.7 µg/mL | 0% |  |
| O=C(Nc1nnc(-c2ccco2)o1)c1cc(-c2ccccc2)nc2ccccc12 | 3.71 µg/mL (≈ 9.71 µM) | 9.02 µg/mL (≈ 23.6 µM) | 3.23 µg/mL (≈ 8.45 µM) | 0.305 µg/mL (≈ 0.798 µM) |  | 2.04 µg/mL (≈ 5.33 µM) | 0% | 0% |
| O=C(Nc1nnc(-c2ccc3c(c2)OCCO3)o1)c1cc(-c2ccccc2)nc2ccccc12 | 4.37 µg/mL (≈ 9.71 µM) | > 13.5 µg/mL | 4.27 µg/mL (≈ 9.49 µM) | 0.434 µg/mL (≈ 0.963 µM) |  | 4.33 µg/mL (≈ 9.6 µM) | 0% | 70% |
| CCCCCOc1cccc(C(=O)Nc2nnc(-c3ccco3)o2)c1 | 3.28 µg/mL (≈ 9.6 µM) | > 10.2 µg/mL | 3.29 µg/mL (≈ 9.63 µM) | 0.368 µg/mL (≈ 1.08 µM) |  | 5.71 µg/mL (≈ 16.7 µM) | 0% | 25% |
| CCOC(=O)Cn1/c(=N/C(=O)CSC(C)=O)sc2ccccc21 | > 10.6 µg/mL | > 10.6 µg/mL | 0.342 µg/mL (≈ 0.97 µM) | > 10.6 µg/mL |  | > 10.6 µg/mL | 0% | 0% |
| CCSc1nnc2ccc(-c3ccc(CC)cc3)nn12 | > 8.53 µg/mL | > 8.53 µg/mL | > 8.53 µg/mL | > 8.53 µg/mL | 100% | > 8.53 µg/mL | 0% |  |
| O=C(Nc1cccc(-c2ccc3nnc(-c4ccncc4)n3n2)c1)c1ccc2ccccc2n1 | > 13.3 µg/mL | 0.482 µg/mL (≈ 1.09 µM) | > 13.3 µg/mL | 7.48 µg/mL (≈ 16.9 µM) | 0% | > 13.3 µg/mL | 0% |  |
| Cc1nnc2ccc(-c3ccc(NS(=O)(=O)c4ccc5c(c4)CCCC5)cc3)nn12 | 4.07 µg/mL (≈ 9.71 µM) | > 12.6 µg/mL | 4.63 µg/mL (≈ 11 µM) | 4.92 µg/mL (≈ 11.7 µM) | 100% | > 12.6 µg/mL | 0% |  |
| C=CCN(CC=C)S(=O)(=O)c1ccc(C(=O)Nc2nnc(-c3ccc(C)cc3C)o2)cc1 | 5.72 µg/mL (≈ 12.7 µM) | > 13.6 µg/mL | 0.988 µg/mL (≈ 2.18 µM) | 0.583 µg/mL (≈ 1.29 µM) | 0% | 4.48 µg/mL (≈ 9.9 µM) | 0% |  |
| Cc1ccc(S(=O)(=O)CC(=O)Nc2cccc(Cl)c2)cc1 | > 9.71 µg/mL | > 9.71 µg/mL | > 9.71 µg/mL | > 9.71 µg/mL | 100% | > 9.71 µg/mL | 0% |  |
| Cc1ccc(SCCC(=O)Nc2cc(Cl)cc(Cl)c2)cc1 | > 10.2 µg/mL | > 10.2 µg/mL | > 10.2 µg/mL | > 10.2 µg/mL | 100% | > 10.2 µg/mL | 0% |  |
| CCOC(=O)c1ccc(NC(=O)CCSc2ccc(C)cc2)cc1 | > 10.3 µg/mL | > 10.3 µg/mL | > 10.3 µg/mL | > 10.3 µg/mL | 100% | > 10.3 µg/mL | 0% |  |
| CNC(=O)c1ccsc1NC(=O)CSc1ccc(Cl)cc1 | > 10.2 µg/mL | > 10.2 µg/mL | 5.06 µg/mL (≈ 14.8 µM) | 4.93 µg/mL (≈ 14.5 µM) | 100% | > 10.2 µg/mL | 0% |  |

Further lines, with some results ahead:

| IC50 [3] | IC50 [4] | IC50 [5] | SMILES | IC50 [1] | % Inhibition [2] | IC50 [6] | % Inhibition [7] | % Inhibition [8] |
| --- | --- | --- | --- | --- | --- | --- | --- | --- |
| > 11.1 µg/mL | > 11.1 µg/mL | 2.97 µg/mL (≈ 8.01 µM) | COc1cccc2sc(Nc3nc4ccc(NC(C)=O)cc4s3)nc12 | 0.388 µg/mL (≈ 1.05 µM) |  | > 11.1 µg/mL | 0% | 90% |
| > 12.3 µg/mL | > 12.3 µg/mL | > 12.3 µg/mL | CCOc1ccc2nc(NC(=O)CS(=O)(=O)c3ccc(Cl)cc3)sc2c1 | > 12.3 µg/mL | 100% | > 12.3 µg/mL | 0% |  |
| 0.412 µg/mL (≈ 0.971 µM) | > 12.7 µg/mL | > 12.7 µg/mL | Cc1cc2cc(CCNC(=O)C3c4ccccc4Oc4ccccc43)c(O)nc2cc1C | > 12.7 µg/mL |  | > 12.7 µg/mL | 0% | 0% |
| > 10.2 µg/mL | > 10.2 µg/mL | > 10.9 µg/mL | O=C(Nc1nnc(C2COc3ccccc3O2)o1)c1ccc(F)cc1 (stereo not drawn) | 0.289 µg/mL (≈ 0.847 µM) |  | > 10.2 µg/mL | 0% | 25% |
| > 12.9 µg/mL | 4.14 µg/mL (≈ 9.62 µM) | > 12.9 µg/mL | CCOc1ccc2nc(N(Cc3cccnc3)C(=O)c3ccc(Cl)s3)sc2c1 | 0.397 µg/mL (≈ 0.922 µM) | 0% | > 12.9 µg/mL | 0% |  |
| 3.35 µg/mL (≈ 9.71 µM) | > 10.4 µg/mL | > 11 µg/mL | O=C(Nc1nnc(-c2cccnc2)o1)c1cccc(Br)c1 | 0.705 µg/mL (≈ 2.04 µM) |  | 8.09 µg/mL (≈ 23.4 µM) | 0% | 25% |
| 3.25 µg/mL (≈ 9.71 µM) | > 10 µg/mL | 3.38 µg/mL (≈ 10.1 µM) | O=C(Nc1nnc(-c2cccnc2)o1)c1cccc(C(F)(F)F)c1 | 0.317 µg/mL (≈ 0.948 µM) |  | 2.99 µg/mL (≈ 8.96 µM) | 0% | 25% |
| > 13 µg/mL | 5.18 µg/mL (≈ 11.9 µM) | 0.481 µg/mL (≈ 1.11 µM) | O=C(Nc1cccc(-c2ccc3nnc(-c4cccs4)n3n2)c1)c1c(F)cccc1F | > 13 µg/mL | 50% | > 13 µg/mL | 0% |  |
| > 12.4 µg/mL | 2.67 µg/mL (≈ 6.46 µM) | 3.81 µg/mL (≈ 9.24 µM) | O=C(Cc1cccs1)Nc1cccc(-c2ccc3nnc(-c4cccnc4)n3n2)c1 | > 12.4 µg/mL | 100% | 4.45 µg/mL (≈ 10.8 µM) | 0% |  |
| > 11.5 µg/mL | 1.82 µg/mL (≈ 4.75 µM) | > 11.5 µg/mL | O=C(Nc1cccc(-c2ccc3nnc(-c4cccnc4)n3n2)c1)c1ccco1 | > 11.5 µg/mL | 100% | > 11.5 µg/mL | 0% |  |
| > 13.4 µg/mL | 5.88 µg/mL (≈ 13.2 µM) | > 13.4 µg/mL | O=S(=O)(Nc1ccc(-c2ccc3nnc(-c4ccccn4)n3n2)cc1)c1ccccc1F | > 13.4 µg/mL | 100% | > 13.4 µg/mL | 0% |  |
| > 12.1 µg/mL | 3.83 µg/mL (≈ 9.49 µM) | 3.87 µg/mL (≈ 9.6 µM) | COc1ccc(C)c2sc(N(Cc3cccnc3)C(=O)Cc3ccccc3)nc12 | 0.992 µg/mL (≈ 2.46 µM) | 0% | > 12.1 µg/mL | 0% |  |
| > 12.7 µg/mL | 6.29 µg/mL (≈ 14.8 µM) | 5.26 µg/mL (≈ 12.4 µM) | CC(=O)c1ccc(C(=O)N(Cc2cccnc2)c2nc3c(F)cc(F)cc3s2)cc1 | 1.31 µg/mL (≈ 3.09 µM) | 100% | > 12.7 µg/mL | 0% |  |
| 4.75 µg/mL (≈ 12.6 µM) | > 11.3 µg/mL | 7.21 µg/mL (≈ 19.2 µM) | COc1cccc(C(=O)Nc2ccc(C)cc2C(=O)c2ccccc2)c1OC | 3.69 µg/mL (≈ 9.83 µM) | 100% | > 11.3 µg/mL | 0% |  |
| > 12.3 µg/mL | > 12.3 µg/mL | > 12.3 µg/mL | O=C(CS(=O)(=O)c1ccc(Cl)cc1)Nc1nc(-c2ccc(F)cc2)cs1 | > 12.3 µg/mL | 100% | > 12.3 µg/mL | 0% |  |
| 4.28 µg/mL (≈ 9.71 µM) | > 13.2 µg/mL | > 13.2 µg/mL | O=C(CCS(=O)(=O)c1ccc(Cl)cc1)Nc1cccc(-c2nc3ccccc3o2)c1 | > 13.2 µg/mL | 100% | > 13.2 µg/mL | 0% |  |
| > 11.2 µg/mL | > 11.2 µg/mL | > 11.2 µg/mL | Cc1ccc(SCC(=O)Nc2ccccc2-c2nc3ccccc3[nH]2)cc1 | > 11.2 µg/mL | 100% | > 11.2 µg/mL | 0% |  |
| > 10.7 µg/mL | > 10.7 µg/mL | > 10.7 µg/mL | Cc1ccc(SCCC(=O)Nc2nc(-c3ccccn3)cs2)cc1 | 0.368 µg/mL (≈ 1.03 µM) | 75% | 8.21 µg/mL (≈ 23.1 µM) | 25% |  |
| > 12.1 µg/mL | 0.41 µg/mL (≈ 1.01 µM) | 3.93 µg/mL (≈ 9.71 µM) | COc1ccc(-c2nc(NC(=O)CSc3ccc(Cl)cc3)sc2C)cc1 | 1.52 µg/mL (≈ 3.76 µM) | 100% | > 12.1 µg/mL | 0% |  |
| > 12.8 µg/mL | > 12.8 µg/mL | 4.31 µg/mL (≈ 10.1 µM) | NS(=O)(=O)c1ccc2nc(NC(=O)CCSc3ccc(Cl)cc3)sc2c1 | > 12.8 µg/mL | 100% | > 12.8 µg/mL | 0% |  |

— ChEMBL document CHEMBL2093137, “WHO-TDR NTD Screening”
